Columns and labels:
Assay type in all cases: functional
Staphylococcus aureus [1] = test: Antibacterial activity against Staphylococcus aureus ATCC 25923 after 24 hrs by broth microdilution assay; settings: ATCC 25923, 24 h
Outline: (§1)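 Broth microdilution MIC in Mueller-Hinton broth; serial doubling dilutions over 0.0024-1.25 mg/mL. Overnight broth cultures, inoculum adjusted to 2 × 10^6 cfu/mL final per well. Incubated at 37 °C for 24 h. MIC read as the lowest concentration without visible growth (no turbidity). Duplicate wells, repeated twice; levofloxacin as positive control.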

Escherichia coli = test: Antibacterial activity against Escherichia coli ATCC 25922 after 24 hrs by broth microdilution assay; settings: ATCC 25922, 24 h; outline: as §1
Staphylococcus aureus [2] = test: Antibacterial activity against methicillin-resistant Staphylococcus aureus isolate after 24 hrs by broth microdilution assay
Outline: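 Clinical MRSA isolate; broth microdilution in Mueller-Hinton broth, twofold serial dilutions over 0.0024-1.25 mg/mL, final inoculum 2 × 10^6 cfu/mL from overnight broth culture; 37 °C, 24 h. MIC taken as lowest concentration without visible turbidity. Duplicate wells, repeated twice; levofloxacin positive control.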

Candida albicans = test: Antifungal activity against Candida albicans after 48 hrs by broth microdilution assay
Outline: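 Yeast tested by broth microdilution in Mueller-Hinton broth; samples serially doubled over 0.0024-1.25 mg/mL. Inoculum from overnight broth culture, final 2 × 10^6 cfu/mL per well. Plates held at 30 °C for 48 h. MIC taken as the lowest concentration showing no turbidity. Duplicate, repeated twice; fluconazole positive control.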

Measured: MIC

C=C(C(CC1OC1(C)C)OC(=O)/C(C)=C\C)[C@H]1C[C@H]2O[C@@]2(C)C[C@H]1OC(=O)/C(C)=C\C (some centres not stated)
> 62.5 µg/mL: all assays above

C=C(C(CC(O)C(C)(C)O)OC(=O)/C(C)=C\C)[C@H]1C[C@H]2O[C@@]2(C)[C@@H](O)[C@H]1OC(=O)/C(C)=C\C (some centres not stated)
> 62.5 µg/mL: all assays above

C=C(C(CC(O)C(C)(C)O)OC(=O)/C(C)=C\C)[C@H]1C[C@H]2O[C@@]2(C)C(=O)[C@@H]1OC(=O)/C(C)=C\C (some centres not stated)
> 62.5 µg/mL: all assays above

C=C(C(CC1OC1(C)C)OC(=O)/C(C)=C\C)[C@H]1C[C@H](Cl)[C@@](C)(O)[C@@H](O)[C@H]1OC(=O)/C(C)=C\C (some centres not stated)
> 62.5 µg/mL: all assays above

C=C(C(CC1OC1(C)C)OC(=O)/C(C)=C\C)[C@H]1C[C@H]2O[C@@]2(C)[C@H](OC(=O)/C(C)=C\C)[C@@H]1O (some centres not stated)
> 62.5 µg/mL: all assays above

C=C(C(CC1OC1(C)C)OC(=O)/C(C)=C\C)[C@H]1C[C@H](OC(=O)/C(C)=C\C)[C@@](C)(O)[C@@H](OC(=O)/C(C)=C\C)[C@H]1O (some centres not stated)
> 62.5 µg/mL: all assays above

C=C(C(CC1OC1(C)C)OC(=O)/C(C)=C\C)[C@H]1C[C@@H]2O[C@]2(C)[C@@H](OC(=O)/C(C)=C\C)[C@@H]1O (some centres not stated)
> 62.5 µg/mL: all assays above

C=C(C(CC1OC1(C)C)OC(=O)/C(C)=C\C)[C@H]1C[C@H]2O[C@@]2(C)[C@@H](OC(=O)/C(C)=C\C)[C@H]1OC(=O)/C(C)=C\C (some centres not stated)
> 62.5 µg/mL: all assays above

From ChEMBL document CHEMBL1157336, “Bisabolane sesquiterpenes from the roots of Ligularia cymbulifera” (2006)
